Entries after “also recorded” stand apart in the source; their conditions may differ.
Columns and labels:
[1] = Body weight in MC38 anti-PD-1 combination study; assay type: in vivo, C57BL/6/CES1-/- mice; settings: MC38 tumor-bearing mice, throughout the experiment
P493B lymphoma cells = experiment: P493B lymphoma cell viability assay; assay type: cell-based; settings: 72 h
EL4 tumors [2] = experiment: Antitumor efficacy, subcutaneous dosing cohort, EL4 tumors; assay type: in vivo, C57BL/6/CES1-/- mice; settings: 0.1, 0.3 and 1 mg/kg DON eq. subcutaneously, 5 days per week
How it was run: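 EL4 mouse lymphoma cells (0.3 × 10^6) were injected s.c. into the right flank of male and female C57BL/6/CES1−/− mice aged 6–8 weeks (25–30 g). Test compound was given s.c. at 0.1, 0.3 or 1 mg/kg DON equivalent, 5 days/week. Tumor length and width were measured by caliper, with volume = […]. Body weight and GI histology were tracked in parallel.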

EL4 tumors [3] = experiment: Antitumor efficacy, intravenous cohort, EL4 tumors; assay type: in vivo, C57BL/6/CES1-/- mice; settings: 1 mg/kg DON eq. intravenously, 5 days per week for 2 weeks
How it was run: (§1)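 EL4 cells (0.3 × 10^6) were given s.c. in the right flank. At a mean tumour volume of about 400 mm3, mice were randomised (n = 8) to vehicle, parent drug 1 mg/kg or test compound 1 mg/kg DON equivalent, i.v., 5 days/week for 2 weeks. Tumour volume (calipers, […]), body weight and mortality were tracked; euthanasia followed IACUC tumour-volume or weight-loss guidelines.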

[4] = Plasma stability, human plasma; assay type: in vitro ADME; settings: % remaining at 60 minutes, 37°C
[5] = PK of DRP-104, DON and M1 in EL4 tumor-bearing mice; assay type: in vivo, C57BL/6/CES1-/- mice; settings: for intact DRP-104 concentration: BLQ = below the limit of quantitation
MC38 tumors [6] = experiment: CD8 depletion study, MC38 tumors; assay type: in vivo, C57BL/6/CES1-/- mice; settings: MC38, CD8+ T cell-depleting antibodies versus isotype
How it was run: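 MC38-bearing CES1−/− mice received anti-mouse CD8β (clone 53-5.8) or rat IgG1 isotype (clone HRPN), 5 mg/kg, the day before implantation, the day after and weekly thereafter; depletion was checked by flow cytometry. Test compound was given at 0.3 mg/kg DON equivalent s.c., 5 days/week, and individual tumour growth was followed.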

recombinant CES1 enzyme = target: T1, recombinant CES1 enzyme (Homo sapiens, UniProt P23141); experiment: Recombinant CES1 enzyme stability; assay type: in vitro ADME; settings: 20 μM, enzyme 10 μg/ml, up to 3 hours
T1 sequence (P23141 18-567): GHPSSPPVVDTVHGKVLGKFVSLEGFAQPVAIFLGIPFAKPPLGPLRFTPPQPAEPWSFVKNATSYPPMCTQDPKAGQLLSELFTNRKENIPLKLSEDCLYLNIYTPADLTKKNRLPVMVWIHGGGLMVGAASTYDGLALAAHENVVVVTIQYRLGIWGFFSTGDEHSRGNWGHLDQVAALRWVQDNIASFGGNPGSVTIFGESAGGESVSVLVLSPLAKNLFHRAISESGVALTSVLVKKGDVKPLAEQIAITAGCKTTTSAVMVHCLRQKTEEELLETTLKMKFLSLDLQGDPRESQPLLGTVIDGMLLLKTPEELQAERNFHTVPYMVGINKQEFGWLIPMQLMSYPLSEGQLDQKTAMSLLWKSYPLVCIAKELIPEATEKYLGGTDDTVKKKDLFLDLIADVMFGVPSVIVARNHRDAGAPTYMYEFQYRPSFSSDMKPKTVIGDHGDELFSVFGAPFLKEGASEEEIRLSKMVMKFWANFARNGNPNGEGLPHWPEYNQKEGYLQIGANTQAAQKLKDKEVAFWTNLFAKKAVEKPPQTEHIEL

FGAR = experiment: Tumor target engagement: tumor FGAR; assay type: in vivo, C57BL/6/CES1-/- mice; settings: EL4 tumor, 1 hour after s.c. dose (DRP-104 2.6 mg/kg, DON 0.3 mg/kg)
[7] = Tolerability, intravenous cohort; assay type: in vivo, C57BL/6/CES1-/- mice
How it was run: as §1

[8] = target: T2, glutaminase enzyme (GLS-1) (Homo sapiens, UniProt O94925); experiment: GLS-1 inhibition, [3H]-glutamine radiolabel enzymatic assay; assay type: biochemical
T2 sequence (O94925 55-669): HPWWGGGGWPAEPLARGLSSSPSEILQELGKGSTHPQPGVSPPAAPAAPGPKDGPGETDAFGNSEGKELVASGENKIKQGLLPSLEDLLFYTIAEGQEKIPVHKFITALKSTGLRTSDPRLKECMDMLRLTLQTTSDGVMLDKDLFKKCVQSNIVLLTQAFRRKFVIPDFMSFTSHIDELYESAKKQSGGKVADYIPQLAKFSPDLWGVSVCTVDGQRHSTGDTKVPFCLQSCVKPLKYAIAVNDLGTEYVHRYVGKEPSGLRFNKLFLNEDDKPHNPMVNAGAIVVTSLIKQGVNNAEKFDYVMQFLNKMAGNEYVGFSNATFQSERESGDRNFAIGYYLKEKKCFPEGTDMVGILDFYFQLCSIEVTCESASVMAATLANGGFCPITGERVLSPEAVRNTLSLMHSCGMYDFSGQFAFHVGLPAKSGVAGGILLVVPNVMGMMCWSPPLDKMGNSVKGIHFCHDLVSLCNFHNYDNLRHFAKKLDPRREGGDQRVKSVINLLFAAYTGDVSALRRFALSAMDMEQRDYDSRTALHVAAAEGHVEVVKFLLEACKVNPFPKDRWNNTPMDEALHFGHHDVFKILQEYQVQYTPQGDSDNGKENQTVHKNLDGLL

[9] = Tolerability, subcutaneous dosing cohort; assay type: in vivo, C57BL/6/CES1-/- mice; settings: 0.1, 0.3 and 1 mg/kg DON eq. subcutaneously
How it was run: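 EL4 tumour-bearing CES1−/− mice (0.3 × 10^6 cells s.c., right flank) received test compound at 0.1, 0.3 or 1 mg/kg DON equivalent s.c., 5 days/week. Tumour volume and body weight were recorded during dosing, with GI histology assessed alongside.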

[10] = DRP-104 stability in EL4 tumor homogenate with protease/esterase inhibitors; assay type: in vitro ADME, mouse; settings: no inhibitor, time 1 h
[11] = GI tissue homogenate stability and DON release; assay type: in vitro ADME, C57BL/6/CES1-/- mouse; settings: C57BL/6/CES1-/-, mouse, GI tissue (jejunum) homogenate, pH 7.4
MC38 tumors [12] = experiment: Anti-PD-1 combination study, MC38 tumors; assay type: in vivo, C57BL/6/CES1-/- mice; settings: MC38 tumor-bearing mice, same regimens
How it was run: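 Mice (4 male, 3 female per group, n = 7) got 5 × 10^5 MC38 cells s.c. in the right flank and were randomised at about 400 mm3 (about day 10). Arms: vehicle; anti-PD-1 100 μg i.p. on days 10, 12, 14 and 16; test compound 0.8 mg/kg s.c., 5 days/week for 4 weeks; combination. Endpoint: tumour >4000 mm3, ulceration, necrosis or functional deficit.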

[13] = Intestinal S9 fraction stability and DON release; assay type: in vitro ADME; settings: human
How it was run: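 Test compound at 10 μM was incubated with intestinal S9 fraction (final protein 1 mg/ml) at 37°C on an orbital shaker for 1 h, in triplicate. Reactions were quenched with three volumes of acetonitrile containing internal standard.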

[14] = GI histopathology and scoring; assay type: in vivo, C57BL/6/CES1-/- mice; settings: for GI histology (in words): 1 mg/kg DON eq. IV, end of treatment
GLS-1 = target: T3, GLS-1 (Mus musculus, UniProt D3Z7P3); experiment: Tumor target engagement: tumor GLS-1 activity; assay type: in vivo, C57BL/6/CES1-/- mice; settings: EL4 tumor, 1 hour after s.c. dose
T3 sequence (D3Z7P3 55-674): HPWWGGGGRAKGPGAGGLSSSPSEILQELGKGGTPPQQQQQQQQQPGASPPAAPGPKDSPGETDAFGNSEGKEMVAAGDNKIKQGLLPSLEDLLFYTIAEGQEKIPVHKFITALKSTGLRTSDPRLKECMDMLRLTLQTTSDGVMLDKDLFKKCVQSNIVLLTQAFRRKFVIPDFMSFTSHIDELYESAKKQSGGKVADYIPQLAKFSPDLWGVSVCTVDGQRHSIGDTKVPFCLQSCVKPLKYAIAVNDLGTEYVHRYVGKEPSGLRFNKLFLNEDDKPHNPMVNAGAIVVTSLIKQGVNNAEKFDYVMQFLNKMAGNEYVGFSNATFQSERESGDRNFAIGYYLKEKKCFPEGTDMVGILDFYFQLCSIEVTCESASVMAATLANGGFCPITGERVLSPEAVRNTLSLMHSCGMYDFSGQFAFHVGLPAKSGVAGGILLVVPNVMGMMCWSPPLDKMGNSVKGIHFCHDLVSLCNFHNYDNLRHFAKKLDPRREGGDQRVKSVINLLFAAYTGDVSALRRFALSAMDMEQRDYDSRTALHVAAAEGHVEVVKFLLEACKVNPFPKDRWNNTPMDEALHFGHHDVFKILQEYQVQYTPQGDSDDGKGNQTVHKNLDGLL
How it was run: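 Test compound was dosed s.c. to EL4 tumor-bearing CES1−/− mice, and tumors were harvested 1 h post-dose. Tumor GLS-1 activity was quantified with a radiolabel-based enzymatic assay.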

[15] = Plasma stability, WT mouse plasma; assay type: in vitro ADME, WT C57BL/6 mouse; settings: C57BL/6, mouse
[16] = Metabolite identification; assay type: in vitro ADME, mouse; settings: 60-min incubation
EL4 tumors [17] = experiment: 13C5-glutamine flux analysis in EL4 tumors; assay type: in vivo, CES1-/- mice; settings: 0.3 mg/kg DON eq. s.c., vehicle 19.99%
[18] = cited from earlier work
[19] = 31 of 47 patients who received 2 weeks or more of DON therapy; cited from earlier work
Complete blood count = assay type: in vivo, C57BL/6/CES1-/- mice; settings: Avg of 3 animals, 1 mg/kg (eq.) iv, normal range 1.06-56.08
How it was run: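 In the EL4 i.v. cohort (vehicle, parent drug or test compound at 1 mg/kg DON equivalent, 5 days/week for 2 weeks), mice remaining at the end of treatment were sacrificed and blood was collected for a complete blood count.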

In the case of CC(=O)N[C@@H](Cc1c[nH]c2ccccc12)C(=O)N[C@@H](CCC(=O)C=[N+]=[N-])C(=O)OC(C)C [DRP-104, isopropyl(S)-2-((S)-2-acetamido-3-(1H-indol-3-yl)-propanamido)-6-diazo-5-oxo-hexanoate], the “effect on body weight (in words)” value [1] is reported as “no substantial effect on body weight”, the EC50 (P493B lymphoma cells) is reported as 10 ± 1.9 µM and the “tumor growth (in words)” value (EL4 tumors [2]) is reported as “dose-dependent inhibition of tumor growth; also recorded: complete tumor regression at the higher two doses”. The “tumor response (in words)” value (EL4 tumors [3]) was “complete regression of the tumor”, the remaining at 1 h, 20 μM [4] was greater than 90% and the “intact DRP-104 concentration” value ([5]; GI tissue) was “no DRP-104 was observed”. For the same compound, the AUC0-t ([5]; plasma, after DRP-104 2.6 mg/kg s.c., 2.6 mg/kg) was 0.65 nmol hour/ml or nmol hour/g, the “intact DRP-104 concentration” value ([5]; tumor) was “no DRP-104 was observed” and the “dependence of efficacy on CD8+ T cells (in words)” value (MC38 tumors [6]) was “completely dependent”. For the same compound, the “metabolism by recombinant CES1 (in words)” value (recombinant CES1 enzyme) was “CES1 was capable of metabolizing DRP-104 to M1 metabolite”, the “tumor FGAR increase versus vehicle” value (FGAR) was greater than 80 fold and the “deaths (in words)” value ([7]; 1 mg/kg DON eq. intravenously) was “no deaths were observed”. The “body weight (in words)” value ([7]; 1 mg/kg DON eq. intravenously, 5 days per week for 2 weeks) was “maintained their body weight”, the “inhibition of GLS-1 (in words)” value ([8]; intact compound) was “inactive” and the “overt toxicity (in words)” value [9] was “No overt signs of toxicity”. For the same compound, the “% DRP-104 remaining” value [10] was 0%, the remaining at 1 h, 20 μM [11] was 0% and the “survival (in words)” value (MC38 tumors [12]) was “enhanced survival compared to vehicle”. For the same compound, the remaining at 1 h, 10 μM [13] was 0%, the “GI histology (in words)” value [14] was “improvement in all these parameters” and the “GI morphology (in words)” value ([14]; 1 mg/kg DON eq. subcutaneously) was “mild lymphocytic infiltration”. For the same compound, the “GI morphology (in words)” value ([14]; 0.1 and 0.3 mg/kg DON eq. subcutaneously) was “normal”, the “tumor GLS-1 activity versus vehicle (in words)” value (GLS-1) was “significant inhibition of tumor GLS-1 activity” and the remaining at 1 h, 20 μM [15] was 0%. The “metabolites found (MET-ID)” value ([16]; GI tissue homogenate) was “only the M1 metabolite”, the “metabolites found (MET-ID)” value ([16]; tumor homogenate) was “both DON and M1 metabolite” and the “M+5 isotopologue share of the total glutamate pool” value (EL4 tumors [17]) was 14.66%.

In the case of CCCCCOC(=O)Nc1nc(=O)n([C@@H]2O[C@H](C)[C@@H](O)[C@H]2O)cc1F [capecitabine], the “average 5-fluorouracil concentration in tumor versus adjacent healthy tissue” value [18] is listed as 3.2 fold.

In the case of [N-]=[N+]=CC(=O)CC[C@H](N)C(=O)O [DON, 6-Diazo-5-oxo-L-norleucine, reference compound], the “patients with stable disease or regression” value [19] is listed as 66%, the EC50 (P493B lymphoma cells) is listed as 4 ± 0.6 µM and the “tumor response (in words)” value (EL4 tumors [3]) is listed as “complete regression of the tumor”. For the same compound, the “tumor FGAR increase versus vehicle” value (FGAR) was greater than 80 fold, the WBC (Complete blood count) was 0.93 ± 0.18 K/uL and the body weight reduction ([7]; 1 mg/kg intravenously, 5 days per week for 2 weeks) was 20 to 30%. For the same compound, the “mice that required euthanasia based on IACUC weight loss guidelines” value ([7]; 1 mg/kg intravenously, 5 days/week for 2 weeks) was 63%, the IC50 [8] was 10 ± 0.3 µM and the “GI histology (in words)” value [14] was “severe GI toxicity”. The “tumor GLS-1 activity versus vehicle (in words)” value (GLS-1) was “significant inhibition of tumor GLS-1 activity”.

For COc1ccc(/C=C\c2cc(OC)c(OC)c(OC)c2)cc1OP(=O)(O)O [CA4P, combretastatin A4 phosphate], the “tumor versus plasma delivery (in words)” value [18] is given as “two- to threefold”.

From PMC9668306 (Science Advances, 2022)
